Laboratory results as given in the array DNA melting data of Ke et al. (doi:10.1101/2024.01.08.574731).

Legend:
[1] = folding enthalpy; higher = less favourable; fluorescence melt of hairpins on a sequencing array, two-state fit; settings: sodium 0.088 M
How it was run: (§1)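 Folding enthalpy and melting temperature come from bootstrapped two-state fits to Cy3 fluorescence of library hairpins carrying annealed Cy3 and quencher oligos on a sequenced MiSeq flow cell. Imaging was done in 50 mM Na-HEPES pH 8.0, 25 mM NaCl, stepping by 2.5 °C up to 60 °C, and signals were normalised to pre-quench Cy3 and to control constructs. Results of four replicates were combined by inverse variance, and fitted temperatures were raised by 9.35 °C to match UV melts.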

[2] = melting temperature; fluorescence melt of hairpins on a sequencing array, two-state fit, raised by 9.35 °C to match UV melts; settings: sodium 0.088 M
How it was run: as §1

GAGTTACGAAAGTACCTC (((.(((....))).)))
folding enthalpy [1]: -24.6 kcal/mol
Tm [2]: 40.3 °C

GCCAAGCGAAAGCTATGC ((..(((....)))..))
folding enthalpy [1]: -13.2 kcal/mol
Tm [2]: 33.9 °C

GTTGTTCGAAAGAAGAAC (((.(((....))).)))
folding enthalpy [1]: -27.6 kcal/mol
Tm [2]: 43.3 °C

GAACTACGAAAGTACTTC (((.(((....))).)))
folding enthalpy [1]: -9.53 kcal/mol
Tm [2]: 25.9 °C

GGCCATCGAAAGATAGCC (((.(((....))).)))
folding enthalpy [1]: -29.4 kcal/mol
Tm [2]: 48.3 °C

GCGCCCGGAAACAGGCGC (((((.(....).)))))
folding enthalpy [1]: -31.7 kcal/mol
Tm [2]: 66.7 °C

GCAAGGCGAAAGCGCTGC (((..((....))..)))
folding enthalpy [1]: -17.3 kcal/mol
Tm [2]: 50.2 °C

GATCTTCTTCAAGATC ((((((....))))))
folding enthalpy [1]: -27.7 kcal/mol
Tm [2]: 43.5 °C

GTTGAGGGAAACTTCGAC ((.((.(....).)).))
folding enthalpy [1]: -20.3 kcal/mol
Tm [2]: 31.5 °C

GATCATGTGGATGATC ((((((....))))))
folding enthalpy [1]: -35.2 kcal/mol
Tm [2]: 47.3 °C

GCATCCGAAAGGATGTGC ((((((....)))..)))
folding enthalpy [1]: -18.9 kcal/mol
Tm [2]: 60.5 °C

GATCATCGTCATGATC ((((((....))))))
folding enthalpy [1]: -32.4 kcal/mol
Tm [2]: 45.4 °C

GATCAAGTCTTTGATC ((((((....))))))
folding enthalpy [1]: -43.8 kcal/mol
Tm [2]: 48.9 °C

GCGAAATGTCGC ((((....))))
folding enthalpy [1]: -18.6 kcal/mol
Tm [2]: 44.8 °C

GTCCGCGGAAACGTGGGC (.((.((....)).)).)
folding enthalpy [1]: -26.5 kcal/mol
Tm [2]: 53 °C

GATCCTCCAAAGGATC ((((((....))))))
folding enthalpy [1]: -28.8 kcal/mol
Tm [2]: 50.4 °C

GATCTTTCGTAAGATC ((((((....))))))
folding enthalpy [1]: -30.6 kcal/mol
Tm [2]: 44.4 °C

GCTTGTTCGAAAGAAAGC (((..(((....))))))
folding enthalpy [1]: -16.2 kcal/mol
Tm [2]: 26.5 °C

GATCTCTTTCGAGATC ((((((....))))))
folding enthalpy [1]: -28.2 kcal/mol
Tm [2]: 52.2 °C

GATCACATAGGTGATC ((((((....))))))
folding enthalpy [1]: -39.1 kcal/mol
Tm [2]: 55.8 °C

GCGGTAGGAAACTGCCGC ((((.((....)).))))
folding enthalpy [1]: -29.6 kcal/mol
Tm [2]: 61.6 °C

GACACAACGAAAGTTGTC (((..(((....))))))
folding enthalpy [1]: -9.73 kcal/mol
Tm [2]: 38.7 °C

GCCGCCCCGAAAGGGGGC (((..(((....))))))
folding enthalpy [1]: -6.87 kcal/mol
Tm [2]: 67.5 °C

GTCTGAACGAAAGTTGAC (((..(((....))))))
folding enthalpy [1]: -16.4 kcal/mol
Tm [2]: 31.7 °C

GCCGGCGAAAGCCTGGC ((((((....))).)))
folding enthalpy [1]: -24.8 kcal/mol
Tm [2]: 68.8 °C

GAATTCGGAAACGAATTC (((((((....)))))))
folding enthalpy [1]: -35 kcal/mol
Tm [2]: 58.6 °C

GCGCCACCGAAAGGTCGC (((..(((....))))))
folding enthalpy [1]: -23.5 kcal/mol
Tm [2]: 51.4 °C

GTTTCCGAAAGGAAAC ((((((....))))))
folding enthalpy [1]: -41.3 kcal/mol
Tm [2]: 67.8 °C

GGAGTCGGAAACAACTCC (((((.(....).)))))
folding enthalpy [1]: -32.6 kcal/mol
Tm [2]: 41.5 °C

GTTGACGAAAGTCTAAAC ((((((....)))..)))
folding enthalpy [1]: -12.8 kcal/mol
Tm [2]: 30.4 °C

GTTCGCCGAAAGGCCAAC (((.(((....))).)))
folding enthalpy [1]: -15.3 kcal/mol
Tm [2]: 39.4 °C

GACTCCGAAAGGAAAGTC ((((((....)))..)))
folding enthalpy [1]: -24.8 kcal/mol
Tm [2]: 44.4 °C

CGAACGGAAACGTTCTCG ((((((....)))..)))
folding enthalpy [1]: -11.2 kcal/mol
Tm [2]: 36.8 °C

GACCTCCGAAAGGAAGTC (((.(((....))).)))
folding enthalpy [1]: -26.1 kcal/mol
Tm [2]: 44.7 °C

GTGTCAGGAAACTGATAC ((.((((....)))).))
folding enthalpy [1]: -29.4 kcal/mol
Tm [2]: 45.8 °C

GATCCAAGTCTGGATC ((((((....))))))
folding enthalpy [1]: -41.8 kcal/mol
Tm [2]: 49 °C

GCAAGGCGAAAGCAATGC (((..((....))..)))
folding enthalpy [1]: -16 kcal/mol
Tm [2]: 41.3 °C

GTTTCCGAAAGGATAAC ((((((....))).)))
folding enthalpy [1]: -19.8 kcal/mol
Tm [2]: 37.6 °C
